iPSC survival up: enhancers of single-cell hiPSC survival, primary screen, ATPlite luminescence | 100% = ROCK inhibitor wells, 0% = DMSO | hit rate 0.044% among 360,000 | survival enhancement, % at 20 µM | AID 602274, 2012; in the data active means survival enhancement above about 18%;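 further: cells exposed to compounds for 16 hours before the ATP read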
eLon inh: inhibitors of E. coli Lon protease, primary screen, biochemical, fluorescence polarization; inhibition, % at 7.94 µM; purified E. coli Lon protease; AID 602123, 2011; hit rate 0.42% among 360,000; in the data active means inhibition above about 13%, passing the limit was not always enough
Target sequence (P0A9M0 whole entry, looked up): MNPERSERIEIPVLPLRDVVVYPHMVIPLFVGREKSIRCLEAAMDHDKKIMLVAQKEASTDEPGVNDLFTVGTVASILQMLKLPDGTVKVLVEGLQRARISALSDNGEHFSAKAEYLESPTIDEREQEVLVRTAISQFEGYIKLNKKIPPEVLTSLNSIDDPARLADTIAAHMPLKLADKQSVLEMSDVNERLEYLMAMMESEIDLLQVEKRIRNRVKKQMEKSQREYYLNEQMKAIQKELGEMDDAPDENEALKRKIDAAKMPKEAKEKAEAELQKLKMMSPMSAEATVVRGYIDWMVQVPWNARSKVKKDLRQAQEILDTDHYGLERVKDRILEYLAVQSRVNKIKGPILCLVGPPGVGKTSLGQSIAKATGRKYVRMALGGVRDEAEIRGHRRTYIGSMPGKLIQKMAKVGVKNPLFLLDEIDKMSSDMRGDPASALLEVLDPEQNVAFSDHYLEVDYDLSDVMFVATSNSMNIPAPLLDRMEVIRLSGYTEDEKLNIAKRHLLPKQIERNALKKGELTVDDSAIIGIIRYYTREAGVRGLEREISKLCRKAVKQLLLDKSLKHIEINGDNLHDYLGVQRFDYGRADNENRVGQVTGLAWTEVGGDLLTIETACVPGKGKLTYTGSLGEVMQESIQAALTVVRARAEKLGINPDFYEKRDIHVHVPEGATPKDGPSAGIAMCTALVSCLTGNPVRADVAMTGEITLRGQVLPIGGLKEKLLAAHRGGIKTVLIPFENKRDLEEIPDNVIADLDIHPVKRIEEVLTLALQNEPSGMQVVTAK
SKN-1 inh: suppressors of acrylamide-induced Pgst-4::GFP reporter in worms, primary screen, SKN-1 inhibitor project, whole organism, uHTS, GFP/RFP fluorescence ratio, strain VP596. C. elegans VP596 Pgst-4::GFP/RFP ratio, 24 h. inhibition, % at 21.8 µM. hit rate 0.49% among 360,000. AID 624304, 2012;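 active means interference check ratio from 0.5 to 1.5 plus GFP to RFP signal ratio inhibition reaching or exceeding a fixed threshold, cut at about 30% in these data, passing the limit was not always enough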
Tb MetRS inh: T. brucei MetRS inhibitors, primary screen, biochemical, luminescence; methionyl-tRNA synthetase (Trypanosoma brucei brucei); purified T. brucei MetRS, ATP depletion, Kinase-Glo luminescence; inhibition, % at 11.9 µM; hit rate 0.4% among 360,000; AID 624268, 2012;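 active means inhibition above a per-plate cutoff of the control wells' mean inhibition plus 3 SD, cut at about 5.5% in these data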
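Measured by: Kinase-Glo luciferase luminescence reporting remaining unconsumed ATP. Material: purified T. brucei MetRS enzyme. Doses: 11.9 µM compound single dose, 0.9% DMSO. Medium: HEPES buffer containing pyrophosphatase, BSA, spermine, DTT. Times: 15 min preincubation, 2 h reaction, all 25 °C. Reagent: methionine, ATP and bulk E. coli tRNA.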
PREPL inh: PREPL enzyme inhibitors, primary screen, biochemical, fluorescence polarization; recombinant PREPL, fluorescence polarization activity-based probe; inhibition, % at 5.96 µM; hit rate 0.68% among 320,000; AID 2751, 2010
MT1-MMP act inh: blockers of MT1-MMP proenzyme processing, primary screen, HT1080 RFP-PRO-GFP cells, GFP/RFP fluorescence; Matrix metalloproteinase-14 (Homo sapiens), P50281; GFP/RFP ratio fluorescence, overnight; percent of plate control window, DMSO zero; GFP/RFP ratio change, % at 20 µM; hit rate 0.061% among 360,000; AID 651647, 2012;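 active means GFP/RFP ratio change of at least 30% with cell ATP level not reduced by more than half and red fluorescence within 50% of control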
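Test system: HT1080 cells expressing an RFP-PRO-GFP fluorescent reporter construct / Compound dosing: single-point 20 µM compound, 1% DMSO / Schedule: cells overnight before dosing, compound overnight, 37 °C, 5% CO2 / Evaluation: GFP/RFP fluorescence ratio / Control set: DMSO and RFP-L50D-GFP cell wells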
PREPL inh cf: human PREPL enzyme inhibitors, confirmation, biochemical, fluorescence polarization. inhibition, % at 5.96 µM. shares compounds with PREPL inh. hit rate 67% among 2,000. recombinant PREPL, fluorescence polarization activity probe
Each line names hits and unclear results; the compound was inactive in the other large screens (follow-up assays come after a bar, where shown). A selection: hits, their analogues and other compounds. The true share with any hit is near 1.8%. Unless noted, no stated cut-off is given here; in the data, active means inhibition above about 43%; inactive means the rest.

O=C(Nc1ccccc1N1CCCC1)c1cccc(-c2cc3ccccc3oc2=O)c1	PREPL inh 45 | PREPL inh cf inactive
OC1CCN(c2c3c(nc4cc(-c5cccc(F)c5)nn24)CCCC3)CC1	PREPL inh 44 | PREPL inh cf inactive
CC1CCC(C(C)C)C(OC(=O)C[n+]2cc(-c3ccc(Cl)cc3)n3c2CCCCC3)C1 (centres undefined)	PREPL inh 47 | PREPL inh cf 44
Cc1ccc2c(c1)c(C)c(C)n2CC(O)Cn1nc(C)cc1C (centres undefined)	none
COc1ccc(Cc2nnc(SCC(=O)c3c(N)n(C4CC4)c(=O)[nH]c3=O)o2)cc1	none
COc1ccc(/C=C/c2cc[n+](C(=O)Cc3ccccc3)cc2)cc1	PREPL inh 45 | PREPL inh cf inactive
O=C(NNc1ccc(Cl)cc1)c1cccs1	none
O=C(O)c1ccccc1C(=O)NCc1ccccc1	none
CC(=O)Nc1ccc(S(=O)(=O)NC2=C(N3CCN(c4ccc(F)cc4)CC3)C(=O)c3ccccc3C2=O)cc1	PREPL inh 59 | PREPL inh cf 74
CC12CCC(=O)N1C(C(=O)N1CCN(c3ccc([N+](=O)[O-])cc3)CC1)CS2 (centres undefined)	PREPL inh 47 | PREPL inh cf inactive
CCOC(=O)c1ccc[n+](C(C)C(=O)c2ccc(-c3ccccc3)cc2)c1 (centres undefined)	PREPL inh 61 | PREPL inh cf 48
CCc1ccc(CNc2ccc3c(c2)ncn3C(C)(C)C)cc1	PREPL inh 48 | PREPL inh cf 50
Brc1ccccc1OCCCCn1cnc2ccccc21	none
COc1cc(SC)ccc1C(=O)Nc1ccccc1	none
CC(=O)Oc1cc2cccc(OC(C)=O)c(=O)c2c(OC(C)=O)c1OC(C)=O	PREPL inh 63 | PREPL inh cf inactive
Cc1ccsc1/C=N/Nc1nc2ccccc2s1	PREPL inh 46 | PREPL inh cf 55
C(=C\c1ccccn1)/c1ccncc1	none
O=C(C[C@@H]1C/C=C\C[C@@H](Cc2ccc(F)cc2)C(=O)OC[C@@H](Cc2c[nH]c3ccccc23)NC1=O)NCCO	PREPL inh 54 | PREPL inh cf 47
CCN(C(=O)CN1CCN(S(=O)(=O)c2cc(Cl)ccc2Cl)CC1)c1c(N)n(Cc2ccccc2)c(=O)[nH]c1=O	PREPL inh 64 | PREPL inh cf 61
Cc1cc(C)c2c(N)c(-c3nc4ccccc4[nH]3)sc2n1	PREPL inh 78 | PREPL inh cf inactive
CCN(CC)c1ccc(CNc2ccc3c(c2)ncn3C(C)(C)C)cc1	PREPL inh 48 | PREPL inh cf inactive
O=[N+]([O-])c1ccc(-c2c(-c3ccccc3)ncc3cc(F)ccc23)cc1	none
Cc1ccc(C)c(NC(=O)CN(C)C(=O)C2CCN(C(=O)Nc3ccccc3)CC2)c1	none
O=C1c2ccc(-c3ccc4c(c3)C(=O)N(CCCO)C4=O)cc2C(=O)N1CCCO	none
Cc1ccc(SCCC(=O)Nc2ccccc2Br)cc1	none
Cc1nn(-c2ccccc2)c(Cl)c1C(=O)N(C)c1nc(-c2ccc(F)cc2)cs1	none (no result: iPSC survival up, eLon inh, SKN-1 inh, Tb MetRS inh, MT1-MMP act inh)
Cc1ccc2nc(-c3sc4nc(C)ccc4c3N)[nH]c2c1	none
CC(C)(C)n1cnc2cc(NCc3ccc(Br)cc3)ccc21	PREPL inh 54 (no result: MT1-MMP act inh) | PREPL inh cf 63
Nc1nn(-c2ccccc2)c(N)c1N=Nc1ccccc1F	PREPL inh 54 | PREPL inh cf 56
CCn1ncc(Cl)c1C(=O)Nc1cc(Cl)ccc1Cl	none
Nc1nn(-c2ccccc2)c(N)c1N=Nc1ccccc1	PREPL inh 51 | PREPL inh cf 55
Cc1ccc2nc3c(cc(C(=O)NCCc4ccccc4)c(=N)n3CCN3CCOCC3)c(=O)n2c1	PREPL inh 45 | PREPL inh cf inactive
CCOc1cc(CNc2ccc(O)cc2)ccc1OCc1ccc(Cl)cc1Cl	SKN-1 inh 41, PREPL inh 57 | PREPL inh cf 51
COc1ccc(N(C(=O)CNC(=O)c2cccs2)C(C(=O)NCC2CCCO2)c2ccccc2)c(OC)c1 (centres undefined)	none
O=C(NCc1ccccn1)C1CCC(=O)N(Cc2ccc(Cl)cc2)C1 (centres undefined)	none
NC(=O)[C@H]1CC2(CC(c3cccc(NC(=O)COc4ccc(Cl)cc4)c3)=NO2)CN1C(=O)Cc1ccc([N+](=O)[O-])cc1 (some centres undefined)	PREPL inh 49 | PREPL inh cf 50
COCCCN1C(=O)c2ccc(C(=O)OCC(=O)NCCc3ccccc3)cc2C1=O	none
CC(C)OC(=O)c1cc2ccccc2[nH]1	none
COc1ccc(S(=O)(=O)n2nc(OC(=O)c3c(-c4ccccc4Cl)noc3C)cc2N)cc1	none
NNC(=O)c1oc2nc(-c3ccco3)cc(-c3ccco3)c2c1N	PREPL inh 47 | PREPL inh cf 57
COc1cc(NC(=O)C2CC(c3ccc(Cl)cc3)=NO2)cc(OC)c1OC (centres undefined)	PREPL inh 44 | PREPL inh cf inactive
C/C(=N\Nc1nc2ccccc2s1)c1cccs1	PREPL inh 45 | PREPL inh cf 51
Cc1ccc(NC(=O)Cn2c(=O)c(C)nc3ccccc32)cc1	none
CC1(C(=O)Nc2cccc3cccnc23)CCN1Cc1cccc2c1OCO2 (centres undefined)	none (no result: PREPL inh)
CN(C)c1ccc(NC(=O)c2cc3c(=O)n4ccccc4nc3n2C)cc1	PREPL inh 43 | PREPL inh cf inactive
CN(Cc1ccccc1)C(c1ccnc2ccccc12)c1nnnn1-c1ccc2c(c1)OCCO2 (centres undefined)	none (no result: PREPL inh)
COc1ccc(CN2C(=NC(=O)c3ccccc3)SC3CS(=O)(=O)CC32)cc1OC (centres undefined)	none
c1ccc(N2CCN(c3nc(-c4ccccn4)nc4ccccc34)CC2)cc1	PREPL inh 83 | PREPL inh cf 79
O=C1NC(Cc2c[nH]c3ccccc23)C(=O)N1Cc1ccc(CN2C(=O)NC(Cc3c[nH]c4ccccc34)C2=O)cc1 (centres undefined)	PREPL inh 76 | PREPL inh cf 57
